Broadly, the pEC50 is −log10 of the EC50, conventionally taken in molar units.

pEC50: −log10 of the molar value.

The values that follow come from article PMC12032937 (iScience, 2025).

The target of assay [1] is T1, mPRε (Mus musculus, UniProt Q6TCG2).
T1 sequence (Q6TCG2 1-375): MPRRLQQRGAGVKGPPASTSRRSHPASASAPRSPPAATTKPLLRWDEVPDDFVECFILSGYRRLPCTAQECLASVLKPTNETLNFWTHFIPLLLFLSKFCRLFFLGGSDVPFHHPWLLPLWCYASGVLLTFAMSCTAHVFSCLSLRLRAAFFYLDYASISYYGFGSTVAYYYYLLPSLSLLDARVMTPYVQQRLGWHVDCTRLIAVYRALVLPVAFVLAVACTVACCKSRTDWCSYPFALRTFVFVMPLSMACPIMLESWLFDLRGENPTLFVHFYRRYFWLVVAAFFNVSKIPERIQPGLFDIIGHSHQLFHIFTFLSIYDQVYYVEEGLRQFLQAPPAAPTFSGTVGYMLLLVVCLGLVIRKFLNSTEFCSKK
Kind of assay: Gs luminescent reporter assay. The class given is cell-based. In a few lines: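 Clonal MDA-MB-231 cells stably expressing mouse mPRε with a C-terminal GFP tag, transfected (Lipofectamine 3000) with CRE-luciferase reporter, grown 72 h, then treated 6 h with a test compound concentration series; forskolin positive control. Lysed, luciferase luminescence read; runs kept only if positive control ≥2× untreated. Min/max scaled 0–100, curves fitted for EC50; n = 4.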
For orientation: Reporter assays use an easily measured gene product as a stand-in for the process of interest.

For assay [2], the target named is T2, mPRδ (Mus musculus, UniProt Q6TCG5).
T2 sequence (Q6TCG5 1-343): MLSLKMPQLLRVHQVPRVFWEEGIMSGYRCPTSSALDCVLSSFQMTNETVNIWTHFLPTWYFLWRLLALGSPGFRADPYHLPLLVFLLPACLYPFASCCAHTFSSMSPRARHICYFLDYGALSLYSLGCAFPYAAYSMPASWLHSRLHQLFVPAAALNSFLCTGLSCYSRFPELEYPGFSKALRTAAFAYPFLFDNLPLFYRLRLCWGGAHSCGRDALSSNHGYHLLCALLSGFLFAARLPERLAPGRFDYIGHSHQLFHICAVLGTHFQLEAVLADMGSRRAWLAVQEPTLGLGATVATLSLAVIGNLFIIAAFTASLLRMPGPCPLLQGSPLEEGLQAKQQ
Nature of the assay: Gq luminescent reporter assay. The class given is cell-based.

For assay [3], the target named is T2, mPRδ. Nature of the assay: PKC activation. The class given is cell-based. The settings on record: mPRδ-GFP cells, 300nM, 20 min, increase above control (100%).
Assay [4] has as its target T2, mPRδ. Nature of the assay: PKA activation. It counts as cell-based. The settings on record: mPRδ-GFP cells, 20 min, mean ± SEM, n=4.
Assay [5] deals with mPRδ. The settings on record: MDA231 cells transiently transfected to express mPRδ; cited from earlier work.
The target in assay [6] is T1, mPRε. Kind of assay: PKA activation. It counts as cell-based. The settings on record: mPRε-GFP cells, 20 min; for PKA activation, pPKA/PKA normalized to control (100%): mean ± SEM, n=4; for increase in PKA activation compared to control treatment: increase above control (100%). An outline of the steps: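 MDA-MB-231 cells lentivirally expressing mouse mPRε-C-terminal GFP, FACS-selected clonal line, kept in DMEM/10% charcoal-stripped FBS, passage ≤20. Treated 20 min with test compound at 3–300nM, lysed in RIPA with phosphatase inhibitors, immunoblotted for phospho and total kinase. Ratio normalized to control within the line, then to host MDA231 cells; n = 4 separate passages; two-way ANOVA, Sidak post hoc.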

On to `CC(=O)[C@H]1CC[C@H]2[C@@H]3CC[C@H]4C[C@H](O)CC[C@]4(C)[C@H]3CC[C@]12C` [ALLO, allopregnanolone], for which the pEC50 is 8.60 at mPRε [1] and 7.95 at mPRδ [2]. Also, the “increase in PKC activation/phosphorylation compared to control treatment” value on mPRδ [3] worked out at 43.58 ± 5.34%. The “PKA activation, pPKA/PKA normalized to control (100%)” value at mPRδ [4] (3nM) worked out at 86.327 ± 5.39%; at mPRδ [4] (10nM), 91.441 ± 4.66%; at mPRδ [4] (30nM), 83.155 ± 4.54%; at mPRδ [4] (100nM) it was 98.624 ± 11.00%; on mPRδ [4] (300nM), 103.26 ± 14.05%; at mPRε [6] (3nM), 105.57 ± 15.02%. Further, the “PKA activation, pPKA/PKA normalized to control (100%)” value at mPRε [6] (10nM) is given as 130.55 ± 16.45%; at mPRε [6] (30nM), 153.4 ± 19.57%; at mPRε [6] (100nM), 160.49 ± 20.14%; on mPRε [6] (300nM), 164.44 ± 15.71%. Further, the “phosphorylation of ERK” value in the assay on mPRδ [5] is listed as “significant increase”. In addition, the results for the “increase in PKA activation compared to control treatment” value at mPRε [6] (30nM), on mPRε [6] (100nM) and at mPRε [6] (300nM) were 53.44%, 60.49% and 64.44%, respectively.
`CC(=O)[C@H]1CC[C@H]2[C@@H]3CCC4=CC(=O)CC[C@]4(C)[C@H]3CC[C@]12C` [progesterone]: the “phosphorylation of ERK” value in the assay with mPRδ [5] is given as “significant increase”.
